Results gathered from unrelated publications.
ABCB1: ATP-dependent translocase ABCB1 (ABCB1, Homo sapiens, UniProt P08183)

The efflux ratio of `CC1(C)CCC2(CC1)N[C@@H](C(=O)N[C@@H]1CC[C@@H](C(N)=O)OC1)[C@H](c1ccnc(Cl)c1F)[C@]21C(=O)Nc2cc(Cl)ccc21` is reported as 9.3 (ABCB1; Caco-2; 10 µM, 2 h).
The CC50 of `Cc1cc(-c2ccc(C(F)(F)F)cn2)[nH]c1C(=O)N[C@H](CN)c1nc(CO)cs1` is reported as > 47 µM (Cf2Th-CCR5; cell growth or viability, MTS; 48 h).
The thermodynamic solubility of `CC(C)CCC[C@@H](C)[C@H]1CC[C@H]2[C@@H]3CC=C4C[C@@H](OC(=O)CCC(=O)NCCCC[C@H](NC(=O)[C@H]5CCCN5C(=O)[C@H](CCC(=O)O)NC(=O)[C@H](C)NC(=O)[C@@H](NC(=O)C[C@H](O)[C@H](CC(C)C)NC(=O)[C@H](CC(N)=O)NC(=O)[C@@H](NC(=O)[C@H](CCC(=O)O)NC(=O)CNC(=O)[C@@H](CCCCN)NC(=O)CNC(=O)[C@H](CC(C)C)NC(=O)[C@@H]5CCCN5C(=O)[C@@H](CCCCN)NC(=O)[C@H](Cc5ccccc5)NC(=O)[C@H](Cc5ccc(O)cc5)NC(=O)[C@@H]5CCCN5C(=O)[C@@H](N)Cc5ccc(O)cc5)C(C)C)C(C)C)C(N)=O)CC[C@]4(C)[C@H]3CC[C@]12C` is reported as > 500 µg/mL (aqueous buffer; pH 6.5).
The CC50 of `COc1ccc(S(=O)(=O)ON=C2C=C(C)C(=O)C(C)=C2)cc1` is reported as 3.54 µM (LNCaP; cell growth or viability).
The Papp B→A of `C[C@]12CCCN1CC1=NNC(=O)c3cc(F)cc4[nH]c2c1c34` is reported as 36.4 ×10⁻⁶ cm/s (ABCB1; MDCK-MDR1; 1 µM).
For `Cc1cc(-c2ccc(C(F)(F)F)cn2)[nH]c1C(=O)N[C@@H](CN)c1ncc(CO)s1`, the CC50 was > 47 µM (Cf2Th-CCR5; cell growth or viability, MTS; 48 h).
With `COCCc1ccc(OCC(O)CNC(C)C)cc1` (centres unmarked) the Papp B→A was 31.5 ×10⁻⁶ cm/s (ABCB1; MDCK-MDR1; 5 µM).
For `CC[C@@H]1CN(C(=O)NCC(F)(F)F)C[C@@H]1c1cnc2cnc3[nH]ccc3n12`, the MRT(0-t) was 9.27 h (beagle dog, plasma; oral, 1 mg/kg, single dose).
The CC50 of `O=C1CC(N(CCc2ccccc2)C(=S)Nc2ccccc2)C(=O)N1c1ccc(Br)cc1` (centres unmarked) is reported as < 20 µM (Jurkat; cell growth or viability, ATP luminescence; 18 h).
For `O=C(CCCCCCC(=O)Nc1ccc(CC[18F])cc1)NO`, the tracer uptake was 1.5 %ID/g (LNCaP; male nude, tumour; intravenous, 2 h, tumour-bearing).
`CC[C@H](C)[C@H](NC(=O)[C@H](Cc1ccccc1)NC(=O)[C@H](Cc1ccc(O)cc1)NC(=O)[C@@H]1CCCN1C(=O)[C@@H](N)Cc1ccc(O)cc1)C(=O)N1CCC[C@H]1C(=O)N[C@@H](CC(C)C)C(=O)N[C@H](CCCCN)C(=O)NCC(=O)NCC(=O)N[C@@H](CCC(=O)O)C(=O)N[C@H](C(=O)N[C@@H](CC(N)=O)C(=O)N[C@@H](CC(C)C)[C@@H](O)CC(=O)N[C@H](C(=O)N[C@@H](C)C(=O)N[C@@H](CCC(=O)O)C(=O)N1CCC[C@@H]1C(=O)N[C@@H](CCCCNC(=O)CCC(=O)O[C@H]1CC[C@@]2(C)C(=CC[C@H]3[C@@H]4CC[C@H]([C@H](C)CCCC(C)C)[C@@]4(C)CC[C@@H]32)C1)C(N)=O)C(C)C)C(C)C` gave a thermodynamic solubility of < 1 µg/mL (aqueous buffer; pH 6.5).
`CC1=NN(c2ccc(C)c(C)c2)C(=O)/C1=N\Nc1cccc(-c2cccc(C(=O)O)c2)c1O` gave an IC50 of 20 to 30 µM (LN-229; cell growth or viability; 72 h).
For `CCn1cnc2c(=O)[nH]c(N)nc21.NCCNCCN.[Pt+2]`, the IC50 was > 100 µM (Jurkat; cell growth or viability, WST-1).
For `O=C(O)CSc1nnc(Br)n1-c1ccc(C2CC2)c2ccccc12`, the inhibition was -21% (Multidrug and toxin extrusion protein 2 (SLC47A2, Homo sapiens, UniProt Q86VL8); transporter uptake, inhibitor; HEK293; 1 µM, 2 min).
